ChEMBL document CHEMBL4765239, “Discovery of a Novel Highly Selective Histamine H4 Receptor Antagonist for the Treatment of Atopic Dermatitis” (J Med Chem, 2018)
≈ marks a conversion by molar mass, not a printed value.

Tests used:
Histamine H3 receptor = Histamine H3 receptor (Homo sapiens, UniProt Q9Y5N1); assay: Displacement of [3H]-N-alpha-methylhistamine from recombinant human histamine H3 receptor expressed in CHO-K1 cell membranes measured after 30 mins by microbeta scintillation counting method; design: species or system Cell membrane
Sequence of Histamine H3 receptor (Q9Y5N1 whole entry): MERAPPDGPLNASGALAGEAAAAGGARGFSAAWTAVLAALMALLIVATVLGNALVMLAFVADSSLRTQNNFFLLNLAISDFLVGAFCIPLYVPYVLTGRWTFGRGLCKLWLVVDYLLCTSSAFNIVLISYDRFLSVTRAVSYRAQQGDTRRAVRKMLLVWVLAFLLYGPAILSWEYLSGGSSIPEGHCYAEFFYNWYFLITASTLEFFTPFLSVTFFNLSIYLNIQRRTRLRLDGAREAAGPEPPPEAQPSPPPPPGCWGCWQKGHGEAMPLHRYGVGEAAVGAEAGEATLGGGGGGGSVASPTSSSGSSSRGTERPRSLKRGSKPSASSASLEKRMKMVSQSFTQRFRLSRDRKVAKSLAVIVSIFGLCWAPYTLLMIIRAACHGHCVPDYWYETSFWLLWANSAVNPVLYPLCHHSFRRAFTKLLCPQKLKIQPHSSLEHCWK
Procedure, shortened: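 Competitive binding on CHO-K1 membranes expressing human H3R ([3H]Nα-methylhistamine) or mouse H4R ([3H]histamine). Run in 50 mM Tris-HCl pH 7.4 for 30 min at 27 °C, then filtered onto 0.5% PEI-treated glass fiber and washed three times with ice-cold buffer. Bound radioactivity read by liquid scintillation counting.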

[1] = Intrinsic clearance in CD1 mouse liver microsomes at 5 uM incubated upto 30 mins in presence of NADPH by UPLC-UV analysis; assay type: ADME, Microsome; settings: read-out: CLH
Procedure, shortened: (§1)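 Test compound at 5 µM incubated with pooled CD-1 mouse or human liver microsomes plus 1 mM NADPH. Remaining compound measured by UPLC-UV at 0, 10, 20 and 30 min. CLint derived from the first-order elimination rate constant, normalized to microsomal protein.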

[2] = Intrinsic clearance in human liver microsomes at 5 uM incubated upto 30 mins in presence of NADPH by UPLC-UV analysis; assay type: ADME, Microsome; settings: read-out: CLH; procedure, shortened: as §1
[3] = Solubility of compound in SGF at pH 1.2 incubated for 2 hrs by UPLC-UV analysis; assay type: physicochemical
Procedure, shortened: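 Compound incubated at 37 °C in FaSSIF (pH 6.5) for 0.5 h or in SGF (pH 1.2) for 2 h. Filtered through 0.45 µm, concentration measured by UPLC-UV.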

[4] = Solubility of compound in FaSSIF at pH 6.5 incubated for 0.5 hrs by UPLC-UV analysis
Histamine H4 receptor = Histamine H4 receptor (Homo sapiens, UniProt Q9H3N8); assay: Displacement of [3H]-histamine from recombinant human histamine H4 receptor expressed in CHO-K1 cell membranes measured after 30 mins by microbeta scintillation counting method; design: species or system Cell membrane
Sequence of Histamine H4 receptor (Q9H3N8 whole entry): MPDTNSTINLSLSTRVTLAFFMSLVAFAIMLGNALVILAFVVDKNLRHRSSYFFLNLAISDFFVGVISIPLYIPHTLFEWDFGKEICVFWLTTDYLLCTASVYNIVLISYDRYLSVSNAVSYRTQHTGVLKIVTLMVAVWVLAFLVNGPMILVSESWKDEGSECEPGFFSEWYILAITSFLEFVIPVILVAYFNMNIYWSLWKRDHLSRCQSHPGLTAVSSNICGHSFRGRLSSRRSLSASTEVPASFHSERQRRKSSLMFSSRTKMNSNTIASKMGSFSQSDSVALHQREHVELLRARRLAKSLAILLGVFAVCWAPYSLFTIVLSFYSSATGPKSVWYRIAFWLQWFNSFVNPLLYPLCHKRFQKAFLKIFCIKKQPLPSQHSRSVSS

[5] = target: T1, 5-hydroxytryptamine receptor 3A (Homo sapiens) (UniProt P46098); assay: Displacement of [3H]BRL 43694 from human recombinant 5-HT3 receptor at 10 uM after 120 mins by scintillation counting analysis relative to control
T1 sequence (whole entry): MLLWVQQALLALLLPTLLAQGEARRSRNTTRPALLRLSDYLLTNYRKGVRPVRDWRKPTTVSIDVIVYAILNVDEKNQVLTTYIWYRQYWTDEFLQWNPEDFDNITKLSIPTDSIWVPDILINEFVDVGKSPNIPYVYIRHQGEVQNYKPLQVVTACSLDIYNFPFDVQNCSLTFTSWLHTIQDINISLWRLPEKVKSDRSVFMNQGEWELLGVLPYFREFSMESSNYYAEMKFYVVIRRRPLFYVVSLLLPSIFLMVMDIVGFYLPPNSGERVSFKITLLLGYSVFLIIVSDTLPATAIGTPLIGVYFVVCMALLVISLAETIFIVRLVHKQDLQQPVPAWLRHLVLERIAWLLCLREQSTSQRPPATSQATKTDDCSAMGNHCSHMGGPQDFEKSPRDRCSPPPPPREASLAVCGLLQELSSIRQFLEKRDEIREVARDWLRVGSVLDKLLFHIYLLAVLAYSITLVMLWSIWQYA

[6] = Lipophilicity, logD of the compound at pH 7.4; assay type: physicochemical; settings: buffer
[7] = Basicity constant, pKa of the compound; assay type: physicochemical
[8] = target: T2, 5-hydroxytryptamine receptor 3A (Homo sapiens, UniProt P46098); assay: Displacement of [3H]BRL 43694 from human recombinant 5-HT3 receptor after 120 mins by scintillation counting analysis
T2 sequence (P46098 whole entry): T1 sequence (whole entry)

[9] = Cmax in ICR mouse at 50 mg/kg, po measured upto 24 hrs by LC-MS/MS analysis; assay type: ADME, organism-based; design: route oral, dose 50 mg/kg, time <=24; settings: in vivo
Procedure, shortened: (§2)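 Female ICR mice, n=3 per group, given test compound orally. Blood sampled at 0.5, 1, 2, 4, 7 and 24 h post dose; plasma levels quantified by LC-MS/MS. Parameters from non-compartmental analysis.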

[10] = Tmax in ICR mouse at 50 mg/kg, po measured upto 24 hrs by LC-MS/MS analysis; assay type: ADME, organism-based; settings: in vivo; procedure, shortened: as §2
[11] = AUC (all) in ICR mouse at 50 mg/kg, po measured upto 24 hrs by LC-MS/MS analysis; assay type: ADME, organism-based; design: route oral, dose 50 mg/kg, time <=24; settings: in vivo; procedure, shortened: as §2

Row | SMILES | IC50 (Histamine H3 receptor) | microsomal CLint at 5 µM [1] | microsomal CLint at 5 µM [2] | solubility at 2 h [3] | solubility at 0.5 h [4] | IC50 (Histamine H4 receptor) | also measured
1 | CN1CCN(C(=O)c2cc3cc(Cl)ccc3[nH]2)CC1 [JNJ-7777120] | > 100 µM | 128 µL/min/mg | 6.5 µL/min/mg | 1410 µg/mL (≈ 5.09 mM) | 378 µg/mL (≈ 1.36 mM) |  | 
2 | CNC1CN(c2nc3ncc(Cl)cc3n3cnnc23)C1 |  |  |  |  |  | 0.065 µM | inhibition ([5]; filed as antagonist): 50%
3 | CN1CCN(c2nc3nc(Cl)c(Cl)cc3n3cnnc23)CC1 |  | 5.28 µL/min/mg | 2.55 µL/min/mg | 1950 µg/mL (≈ 5.76 mM) | 163 µg/mL (≈ 0.482 mM) |  | 
4 | CN[C@@H]1CCN(c2nc3ncc(Cl)cc3n3cnnc23)C1 |  |  |  |  |  | 4.1 µM | 
5 | CN1CCN(c2nc3ncccc3n3cnnc23)CC1 |  | 5.36 µL/min/mg | 0.61 µL/min/mg | > 2000 µg/mL | > 2000 µg/mL | 3 µM | 
6 | CNC1CN(c2nc3ncc(Cl)cc3n3nnnc23)C1 |  |  |  |  |  | 0.053 µM | inhibition [5]: 18%
7 | Clc1cnc2nc(N3CCCNCC3)c3nncn3c2c1 |  |  |  |  |  | > 10 µM | 
8 | CN1CCN(c2nc3ncc(Br)cc3n3cnnc23)CC1 | 71 µM | 3.13 µL/min/mg | 1.64 µL/min/mg | 1930 µg/mL (≈ 5.54 mM) | 679 µg/mL (≈ 1.95 mM) |  | 
9 | CN1CCN(c2nc3ncc(C(F)(F)F)cc3n3cnnc23)CC1 | 43 µM | 2.05 µL/min/mg | 1.31 µL/min/mg | > 2000 µg/mL | 1230 µg/mL (≈ 3.65 mM) |  | 
10 | CN1CCN(c2cc3ccc(Cl)cc3n3cnnc23)CC1 | > 100 µM | 8.43 µL/min/mg | 0.86 µL/min/mg | > 2000 µg/mL | > 2000 µg/mL | 6.2 µM | 
11 | CN1CCCN(c2nc3ncc(Cl)cc3n3cnnc23)CC1 | 11 µM |  |  |  |  | 2.9 µM | 
12 | Cc1cnc2nc(N3CCN(C)CC3)c3nncn3c2c1 |  | 2.91 µL/min/mg | 5.17 µL/min/mg | 2000 µg/mL (≈ 7.05 mM) | 1900 µg/mL (≈ 6.72 mM) |  | 
13 | N[C@@H]1CCN(c2nc3ncc(Cl)cc3n3cnnc23)C1 |  |  |  |  |  | 6.3 µM | 
14 | Clc1cnc2nc(N3CCN4CCCC4C3)c3nncn3c2c1 (configuration not stated) | 24 µM |  |  |  |  | 0.052 µM | 
15 | CN1CCN(c2nc3ncc(I)cc3n3cnnc23)CC1 |  | 3.74 µL/min/mg | 2.81 µL/min/mg | 1250 µg/mL (≈ 3.16 mM) | 126 µg/mL (≈ 0.319 mM) |  | 
16 | Clc1cnc2nc(N3CCN(C4CC4)CC3)c3nncn3c2c1 |  |  |  |  |  | > 10 µM | 
17 | CNC1CN(c2nc3ncc(Cl)cc3c3ncnn23)C1 |  |  |  |  |  | 1.1 µM | inhibition [5]: 32%
18 | CN1CCN(c2nc3ncc(Cl)cc3n3cnnc23)CC1 |  | 1.98 µL/min/mg | 0.6 µL/min/mg | > 2000 µg/mL | 1240 µg/mL (≈ 4.1 mM) | 0.077 µM | logD [6]: 0.95; inhibition ([5]; filed as antagonist): 100%; pKa [7]: 9.9; IC50 [8]: 0.057 µM; Cmax [9]: 4630 ng/mL; Tmax [10]: 30 min; AUC at 24 h [11]: 23600 ng·h/mL

Row | SMILES | IC50 (Histamine H3 receptor) | microsomal CLint at 5 µM [1] | microsomal CLint at 5 µM [2] | solubility at 2 h [3] | solubility at 0.5 h [4] | IC50 (Histamine H4 receptor) | also measured
19 | Clc1cnc2nc(N3CCNCC3)c3nncn3c2c1 |  |  |  |  |  |  | pKa [7]: 8.9
20 | Cc1c(Br)cnc2nc(N3CCN(C)CC3)c3nncn3c12 | 24 µM | 7.62 µL/min/mg | 3.84 µL/min/mg | 1800 µg/mL (≈ 4.97 mM) | 583 µg/mL (≈ 1.61 mM) |  | 
21 | CN1CCN(c2nc3ncc(Cl)cc3n3nnnc23)CC1 | 73 µM |  |  |  |  |  | inhibition ([5]; filed as antagonist): 85%
22 | CN1CCN(c2nc3nc(OCC(F)(F)F)c(Cl)cc3n3cnnc23)CC1 |  | 4.94 µL/min/mg | 5.72 µL/min/mg |  |  |  | 
23 | CN1CCN(c2nc3ccc(Cl)cc3n3cnnc23)CC1 | 4.4 µM | 29.1 µL/min/mg | 5.83 µL/min/mg | > 2000 µg/mL | 227 µg/mL (≈ 0.75 mM) |  | IC50 (Histamine H4 receptor; cho-k1): 0.022 µM; logD [6]: 2.12; Cmax [9]: 676 ng/mL; Tmax [10]: 40.2 min; AUC at 24 h [11]: 1680 ng·h/mL
24 | CN(C)[C@@H]1CCN(c2nc3ncc(Cl)cc3n3cnnc23)C1 |  |  |  |  |  | 4.8 µM | 
25 | CN1CCN(c2nc3ccc([N+](=O)[O-])cc3n3cnnc23)CC1 | 41 µM | 10.4 µL/min/mg | 2.63 µL/min/mg | 1900 µg/mL (≈ 6.06 mM) | 80.2 µg/mL (≈ 0.256 mM) | 0.17 µM | 
26 | CN1CCN(c2nc3ccccc3n3cnnc23)CC1 | > 100 µM | 73.1 µL/min/mg | 11.5 µL/min/mg | > 2000 µg/mL | 1190 µg/mL (≈ 4.42 mM) | 2.3 µM | 
27 | Cc1ccc2nc(N3CCN(C)CC3)c3nncn3c2c1 | 15 µM | 23.3 µL/min/mg | 7.51 µL/min/mg | > 2000 µg/mL | 1940 µg/mL (≈ 6.88 mM) | 0.57 µM | 
28 | CN(C)C1CN(c2nc3ncc(Cl)cc3n3cnnc23)C1 |  |  |  |  |  | 1.2 µM | inhibition ([5]; filed as antagonist): 77.5%
29 | CN1CCN(c2nc3cccnc3n3cnnc23)CC1 |  | 50.2 µL/min/mg | 8.21 µL/min/mg | 1920 µg/mL (≈ 7.14 mM) | > 2000 µg/mL | 3 µM | 
30 | CN1CCN(c2nc3ncc(Br)cc3n3nnnc23)CC1 | 49 µM |  |  |  |  |  | inhibition ([5]; filed as antagonist): 89%
31 | CCOc1nc2nc(N3CCN(C)CC3)c3nncn3c2cc1Cl |  | 3.56 µL/min/mg | 3.28 µL/min/mg |  |  | 0.52 µM | 
32 | NC1CN(c2nc3ncc(Cl)cc3n3cnnc23)C1 |  |  |  |  |  | 5.2 µM | inhibition [5]: 24.5%
33 | CN1CCN(c2nc3ncc(Cl)cc3c3ncnn23)CC1 | 75 µM |  |  |  |  |  | inhibition ([5]; filed as antagonist): 96%
34 | CN1CCN(c2nc3nc(C#N)c(Cl)cc3n3cnnc23)CC1 | 36 µM | 0.69 µL/min/mg | 1.63 µL/min/mg |  |  |  | 
35 | Clc1cnc2nc(N3CC4CCCNC4C3)c3nncn3c2c1 (configuration not stated) |  |  |  |  |  | > 10 µM | 
36 | CN1CCN(c2nc3ncc(C#N)cc3n3cnnc23)CC1 |  | 2.8 µL/min/mg | 3.49 µL/min/mg | 1740 µg/mL (≈ 5.92 mM) | 417 µg/mL (≈ 1.42 mM) |  | 
